Our source for the Activity and inhibition values is ChEMBL document CHEMBL4177764 (J Med Chem, 2018).

For assay [1], the species on record is Homo sapiens. Nature of the assay: Antiproliferative activity against human CHLA20 cells after 72 hrs in presence of ABCB1 inhibitor tariquidar by CellTiter-Glo luminescent cell viability assay. In kind it is functional, cell-based. (ATP-based viability assays read luminescence as a measure of living cells.)
In a further assay the test system is NCI-H3122. Nature of the assay: Antiproliferative activity against human NCI-H3122 cells after 72 hrs by CellTiter-Glo luminescent cell viability assay. The format is functional, cell-based.
The next assay deals with KARPAS-299. Nature of the assay: Antiproliferative activity against human KARPAS299 cells after 72 hrs by CellTiter-Glo luminescent cell viability assay. The format is functional, cell-based.
Assay [2] concerns the target T1, ALK tyrosine kinase receptor (Homo sapiens, UniProt Q9UM73). The experiment in a line: Induction of ALK degradation in human CHLA20 cells at 100 nM after 4 hrs in presence of ABCB1 inhibitor tariquidar by immunoblot method. In kind it is cell-based. The essentials:
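CHLA20 cells were co-treated with 125 nM tariquidar, then treated with 100 nM compound over a time course. ALK was read by immunoblot.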
In general terms: Immunoblotting shows a protein as a band on a membrane.

Assay [3] addresses T1, ALK tyrosine kinase receptor. Nature of the assay: Induction of ALK degradation in human Kelly cells at 100 nM after 8 hrs by immunoblot method. The format is cell-based. The essentials: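 Kelly cells were treated with 100 nM compound for varying times and lysed at each time point. ALK levels were read by immunoblot.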
Assay [4] has as its system SH-SY5Y. The experiment in a line: Antiproliferative activity against human SH-SY5Y cells after 72 hrs in presence of ABCB1 inhibitor tariquidar by CellTiter-Glo luminescent cell viability assay. The format is functional, cell-based.
A further assay deals with SU-DHL-1. Nature of the assay: Antiproliferative activity against human SU-DHL1 cells after 72 hrs by CellTiter-Glo luminescent cell viability assay. The format is functional, cell-based.
Assay [5] concerns SH-SY5Y. Nature of the assay: Antiproliferative activity against human SH-SY5Y cells after 72 hrs by CellTiter-Glo luminescent cell viability assay. The format is functional, cell-based.
Assay [6] deals with Protein cereblon (Homo sapiens) (UniProt Q96SW2). The experiment in a line: Displacement of Atto565-Lenalidomide from CRBN fused with DDB1deltaB (unknown origin) by fluorescence polarization assay. On the technique in general: In fluorescence polarisation assays a small probe gives low polarisation when free and higher when bound to something large.
Sequence of Protein cereblon (Homo sapiens) (Q96SW2 whole entry, the tested form may be a part): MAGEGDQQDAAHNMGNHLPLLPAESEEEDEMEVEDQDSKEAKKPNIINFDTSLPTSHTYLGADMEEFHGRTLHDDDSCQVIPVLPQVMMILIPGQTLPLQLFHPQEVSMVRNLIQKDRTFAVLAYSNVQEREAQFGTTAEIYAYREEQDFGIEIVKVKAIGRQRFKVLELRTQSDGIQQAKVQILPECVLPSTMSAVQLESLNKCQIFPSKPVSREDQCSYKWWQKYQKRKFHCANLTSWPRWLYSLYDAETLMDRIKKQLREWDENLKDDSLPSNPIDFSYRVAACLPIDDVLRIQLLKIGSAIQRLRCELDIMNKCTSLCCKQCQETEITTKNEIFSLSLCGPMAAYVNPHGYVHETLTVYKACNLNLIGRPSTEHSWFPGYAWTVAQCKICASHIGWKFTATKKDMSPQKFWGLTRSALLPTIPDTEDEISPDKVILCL
For assay [7], the species on record is Homo sapiens. Nature of the assay: Antiproliferative activity against human CHLA20 cells after 72 hrs by CellTiter-Glo luminescent cell viability assay. The format is functional, cell-based.
In assay [8] the target is Signal transducer and activator of transcription 3 (Homo sapiens) (UniProt P40763). Nature of the assay: Inhibition of STAT3 phosphorylation at Y705 in human CHLA20 cells at 250 nM after 6 to 48 hrs in presence of ABCB1 inhibitor tariquidar by immunoblot method. In kind it is cell-based.
Sequence of Signal transducer and activator of transcription 3 (Homo sapiens) (P40763 whole entry): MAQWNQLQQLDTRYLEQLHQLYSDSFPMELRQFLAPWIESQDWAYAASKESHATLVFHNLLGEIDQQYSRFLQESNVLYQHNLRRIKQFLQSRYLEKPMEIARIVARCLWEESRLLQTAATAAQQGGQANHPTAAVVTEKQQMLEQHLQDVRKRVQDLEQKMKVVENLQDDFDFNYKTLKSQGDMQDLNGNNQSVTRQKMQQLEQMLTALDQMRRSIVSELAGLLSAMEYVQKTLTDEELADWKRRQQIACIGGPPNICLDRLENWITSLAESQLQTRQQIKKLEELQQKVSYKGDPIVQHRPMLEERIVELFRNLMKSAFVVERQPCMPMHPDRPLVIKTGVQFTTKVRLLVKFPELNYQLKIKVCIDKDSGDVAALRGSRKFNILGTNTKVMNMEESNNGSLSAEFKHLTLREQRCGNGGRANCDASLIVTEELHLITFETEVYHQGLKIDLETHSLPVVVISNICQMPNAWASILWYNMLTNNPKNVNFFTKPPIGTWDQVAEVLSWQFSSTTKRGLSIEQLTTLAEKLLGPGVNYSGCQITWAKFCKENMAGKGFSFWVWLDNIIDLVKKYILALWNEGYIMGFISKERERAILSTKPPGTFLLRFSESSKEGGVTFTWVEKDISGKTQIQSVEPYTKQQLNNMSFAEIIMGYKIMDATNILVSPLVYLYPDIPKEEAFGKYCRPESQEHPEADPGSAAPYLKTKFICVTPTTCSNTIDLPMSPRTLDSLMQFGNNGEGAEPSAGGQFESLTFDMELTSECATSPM
Assay [9] has the same target. Nature of the assay: Inhibition of STAT3 phosphorylation at Y705 in human Kelly cells at 250 nM after 6 to 48 hrs by immunoblot method. In kind it is cell-based.

Active and inactive are the calls of the source. The calls are words filed in the database; no cut-off is given here.

T1 sequence (Q9UM73 19-1620 limits assumed): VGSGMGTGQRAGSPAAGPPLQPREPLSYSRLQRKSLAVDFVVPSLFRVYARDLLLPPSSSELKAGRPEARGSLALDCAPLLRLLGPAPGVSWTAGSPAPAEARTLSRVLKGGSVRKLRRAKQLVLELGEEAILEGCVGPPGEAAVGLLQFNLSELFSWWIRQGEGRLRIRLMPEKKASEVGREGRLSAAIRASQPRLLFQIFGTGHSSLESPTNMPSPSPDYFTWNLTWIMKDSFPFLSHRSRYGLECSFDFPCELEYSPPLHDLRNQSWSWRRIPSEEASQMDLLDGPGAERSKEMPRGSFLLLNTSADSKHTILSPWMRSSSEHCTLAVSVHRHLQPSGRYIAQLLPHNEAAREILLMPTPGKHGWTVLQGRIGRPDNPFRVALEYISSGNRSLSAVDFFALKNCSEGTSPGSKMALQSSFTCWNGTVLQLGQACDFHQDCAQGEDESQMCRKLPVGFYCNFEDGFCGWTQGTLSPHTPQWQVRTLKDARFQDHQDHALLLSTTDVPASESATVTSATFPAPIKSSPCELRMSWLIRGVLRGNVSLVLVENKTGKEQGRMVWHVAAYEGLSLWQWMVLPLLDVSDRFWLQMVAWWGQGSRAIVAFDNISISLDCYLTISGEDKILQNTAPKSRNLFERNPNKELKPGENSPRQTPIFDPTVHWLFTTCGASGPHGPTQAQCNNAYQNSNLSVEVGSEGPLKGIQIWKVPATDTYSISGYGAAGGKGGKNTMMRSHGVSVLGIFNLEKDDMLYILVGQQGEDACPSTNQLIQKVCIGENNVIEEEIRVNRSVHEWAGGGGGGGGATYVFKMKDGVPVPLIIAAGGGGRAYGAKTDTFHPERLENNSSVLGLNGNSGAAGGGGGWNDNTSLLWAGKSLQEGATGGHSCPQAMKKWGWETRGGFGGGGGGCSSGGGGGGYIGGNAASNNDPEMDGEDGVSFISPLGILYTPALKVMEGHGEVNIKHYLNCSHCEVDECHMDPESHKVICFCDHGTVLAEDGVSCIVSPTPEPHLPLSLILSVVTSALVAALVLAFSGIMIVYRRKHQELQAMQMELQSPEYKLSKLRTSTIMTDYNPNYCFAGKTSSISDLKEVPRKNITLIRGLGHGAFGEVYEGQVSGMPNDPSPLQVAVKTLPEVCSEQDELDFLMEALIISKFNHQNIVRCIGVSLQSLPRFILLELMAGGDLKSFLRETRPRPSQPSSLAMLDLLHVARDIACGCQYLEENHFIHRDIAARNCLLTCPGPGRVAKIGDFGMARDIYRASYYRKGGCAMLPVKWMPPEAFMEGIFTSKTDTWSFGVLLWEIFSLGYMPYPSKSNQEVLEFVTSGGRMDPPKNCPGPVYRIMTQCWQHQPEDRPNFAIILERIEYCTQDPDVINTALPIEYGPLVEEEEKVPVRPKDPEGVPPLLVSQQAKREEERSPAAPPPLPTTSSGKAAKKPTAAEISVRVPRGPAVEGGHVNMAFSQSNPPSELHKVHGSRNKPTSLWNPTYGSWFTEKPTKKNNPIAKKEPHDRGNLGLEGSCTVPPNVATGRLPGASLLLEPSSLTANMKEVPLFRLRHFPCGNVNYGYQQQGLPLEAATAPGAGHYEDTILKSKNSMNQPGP

In the case of `COc1cc(N2CCN(CCOCCOCCNC(=O)CNc3cccc4c3C(=O)N(C3CCCNC3=O)C4=O)CC2)ccc1Nc1ncc(Cl)c(Nc2ccccc2S(=O)(=O)C(C)C)n1` (stereo unspecified), the outcome (in the assay listed under Homo sapiens [1]; in assay [2]; in assay [3]; in the assay on SH-SY5Y [4]) was Active. The outcome with NCI-H3122, in the assay with KARPAS-299, in the assay on SU-DHL-1, in the assay on SH-SY5Y [5] and in the assay listed under Homo sapiens [7] was inactive. In assay [6], the inhibition result is “inactive”.
For `Cc1cc(Nc2ncc(Cl)c(Nc3ccccc3S(=O)(=O)C(C)C)n2)c(OC(C)C)cc1C1CCN(CCOCCOCCNC(=O)CNc2cccc3c2C(=O)N(C2CCCNC2=O)C3=O)CC1` (stereo unspecified), the result (in the assay listed under Homo sapiens [1]; in [2]; in [3]; in the assay on SH-SY5Y [4]) was Active. Moreover, the outcome with NCI-H3122, with KARPAS-299, with SU-DHL-1, with SH-SY5Y [5] and in the assay filed under Homo sapiens [7] was inactive. The inhibition result in assay [6] is “inactive”.
On to `Cc1cc(Nc2ncc(Cl)c(Nc3ccccc3S(=O)(=O)C(C)C)n2)c(OC(C)C)cc1C1CCNCC1`, for which the outcome in the assay listed under Homo sapiens [1], in the assay with NCI-H3122, with KARPAS-299, in the assay with SH-SY5Y [4], in the assay on SU-DHL-1 and with SH-SY5Y [5] was Active. For the same compound, in the assay listed under Homo sapiens [7], the outcome was Active. Further, the inhibition entry in [8] and in assay [9] was “inactive” throughout.
Take `COc1cc(N2CCC(N3CCN(C)CC3)CC2)ccc1Nc1ncc(Cl)c(Nc2ccccc2S(=O)(=O)C(C)C)n1`: the outcome in the assay filed under Homo sapiens [1], in the assay with NCI-H3122, in the assay on KARPAS-299, with SH-SY5Y [4], in the assay on SU-DHL-1 and in the assay with SH-SY5Y [5] was Active. Moreover, the result in the assay listed under Homo sapiens [7] was Active.
